What was measured:
Renin = molecular target: T1, Renin (Homo sapiens, UniProt P00797); assay: Inhibition of human renin
T1 sequence (P00797 whole entry): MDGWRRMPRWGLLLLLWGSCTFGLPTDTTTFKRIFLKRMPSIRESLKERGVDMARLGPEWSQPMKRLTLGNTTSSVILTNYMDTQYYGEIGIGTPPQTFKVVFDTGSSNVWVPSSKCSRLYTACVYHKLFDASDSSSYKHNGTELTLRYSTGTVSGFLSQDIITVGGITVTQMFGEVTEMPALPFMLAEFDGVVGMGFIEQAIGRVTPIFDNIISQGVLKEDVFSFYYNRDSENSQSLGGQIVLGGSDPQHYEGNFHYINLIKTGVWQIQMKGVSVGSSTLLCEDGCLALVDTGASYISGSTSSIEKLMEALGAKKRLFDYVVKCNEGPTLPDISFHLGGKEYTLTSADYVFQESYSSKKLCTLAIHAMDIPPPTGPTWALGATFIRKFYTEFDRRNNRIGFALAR
Method in brief: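 Purified human renal renin, 0.24 mGu, with pure human angiotensinogen (0.21 μM) at 37 °C in 0.135 M maleate pH 6.0 containing 3 mM EDTA, 1.4 mM PMSF, 0.44% BSA and 1% DMSO (final). At least three inhibitor concentrations bracketing the IC50 preincubated with enzyme 5 min, then 10.0 min reaction stopped by freezing. Angiotensin I read by RIA; IC50 by regression of percent inhibition.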

Renin (Homo sapiens) [1] = molecular target: T2, Renin (Homo sapiens) (UniProt P00797); assay: Compound was evaluated for percent inhibition of renin at a concentration of 4E-7M at 5 min pre-incubation time
T2 sequence (whole entry): T1 sequence (P00797 whole entry)
Method in brief: (§1)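 Purified human renal renin with pure human angiotensinogen (0.21 μM final) in 0.135 M maleate buffer pH 6.0, 3 mM EDTA, 1.4 mM PMSF, 0.44% BSA, 1% DMSO. Inhibitor at one fixed concentration, preincubated with renin 5 or 60 min at 37 °C before substrate addition. Reaction then ran 10.0 min, stopped by freezing. Angiotensin I measured by radioimmunoassay; percent inhibition reported.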

Renin (Homo sapiens) [2] = molecular target: T2, Renin (Homo sapiens); assay: Compound was evaluated for percent inhibition of renin at a concentration of 4E-7M at 60 min pre-incubation time; method in brief: as §1
Renin (Homo sapiens) [3] = molecular target: T2, Renin (Homo sapiens); assay: Compound was evaluated for percent inhibition of renin at a concentration of 5E-8 M at 5 min pre-incubation time; method in brief: as §1
Renin (Homo sapiens) [4] = molecular target: T2, Renin (Homo sapiens); assay: Compound was evaluated for percent inhibition of renin at a concentration of 5E-8 M at 60 min pre-incubation time; method in brief: as §1
Renin (Homo sapiens) [5] = molecular target: T2, Renin (Homo sapiens); assay: Compound was evaluated for percent inhibition of renin at a concentration of 2.5*10e-8 M at 5 min pre-incubation time; method in brief: as §1
Renin (Homo sapiens) [6] = molecular target: T2, Renin (Homo sapiens); assay: Compound was evaluated for percent inhibition of renin at a concentration of 2.5*10e-8 M at 60 min preincubation time; method in brief: as §1
Renin (Homo sapiens) [7] = molecular target: T2, Renin (Homo sapiens); assay: Compound was evaluated for percent inhibition of renin at a concentration of 1E-8M at 5 min pre-incubation time; method in brief: as §1
Renin (Homo sapiens) [8] = molecular target: T2, Renin (Homo sapiens); assay: Compound was evaluated for percent inhibition of renin at a concentration of 1E-8M at 60 min pre-incubation time; method in brief: as §1
Renin (Homo sapiens) [9] = molecular target: T2, Renin (Homo sapiens); assay: Compound was evaluated for percent inhibition of renin at a concentration of 5e-8M at 5 min pre-incubation time; method in brief: as §1
Renin (Homo sapiens) [10] = molecular target: T2, Renin (Homo sapiens); assay: Compound was evaluated for percent inhibition of renin at a concentration of 5e-8M at 60 min pre-incubation time; method in brief: as §1

In the case of `C=C(C[C@H](O)[C@H](CC1CCCCC1)NC(=O)[C@H](CC(C)C)NC(=O)[C@H](Cc1ccccc1)NC(=O)OCC)C(=O)NCC(C)(C)CN(C)C`, the IC50 (Renin) is reported as 10 nM.
`C=C(C[C@H](O)[C@H](CC1CCCCC1)NC(=O)[C@H](Cc1c[nH]cn1)NC(=O)[C@H](CO)NC(=O)OC(C)(C)C)C(=O)NCCC(C)C` showed an IC50 (Renin) of 2000 nM.
`C=C(C[C@H](O)[C@H](CC1CCCCC1)NC(=O)[C@H](C)NC(=O)[C@H](Cc1ccccc1)NC(=O)OC(C)(C)C)C(=O)NCCN(C)C` showed an IC50 (Renin) of 400 nM.
With `CC(C)CNC(=O)[C@@](O)(CN=[N+]=[N-])C[C@H](O)[C@H](CC1CCCCC1)NC(=O)[C@H](Cc1cnc[nH]1)NC(=O)[C@H](Cc1ccccc1)NC(=O)OC(C)(C)C` the IC50 (Renin) was 20 nM.
`C=C(C[C@H](O)[C@H](CC(C)C)NC(=O)[C@H](C)NC(=O)[C@H](Cc1ccccc1)NC(=O)OC(C)(C)C)C(=O)NCC(C)C` showed an inhibition (Renin (Homo sapiens) [1]) of 48%, an IC50 (Renin) of 400 nM and an inhibition (Renin (Homo sapiens) [2]) of 43%.
In the case of `CC(C)CNC(=O)[C@](O)(CN=[N+]=[N-])C[C@H](O)[C@H](CC1CCCCC1)NC(=O)[C@H](Cc1cnc[nH]1)NC(=O)[C@H](Cc1ccccc1)NC(=O)OC(C)(C)C`, the IC50 (Renin) is reported as 1 nM.
Compound `C=C(C[C@H](O)[C@H](CC1CCCCC1)NC(=O)[C@H](C)NC(=O)[C@H](Cc1ccccc1)NC(=O)OC(C)(C)C)C(=O)NCC1CCCCC1` has an inhibition (Renin (Homo sapiens) [3]) of 49%, an IC50 (Renin) of 50 nM and an inhibition (Renin (Homo sapiens) [4]) of 53%.
In the case of `C=C(C[C@H](O)[C@H](CC1CCCCC1)NC(=O)[C@H](Cc1c[nH]cn1)NC(=O)[C@H](Cc1ccccc1)NC(=O)OC(C)(C)C)C(=O)NCC(C)(C)CN(C)C`, the IC50 (Renin) is reported as 5 nM.
`CC(C)CNC(=O)[C@](O)(CN)C[C@H](O)[C@H](CC1CCCCC1)NC(=O)[C@H](Cc1c[nH]cn1)NC(=O)[C@H](Cc1ccccc1)NC(=O)OC(C)(C)C` gave an IC50 (Renin) of 15 nM.
Work on `CC(C)CNC(=O)[C@@](O)(CCl)C[C@H](O)[C@H](CC1CCCCC1)NC(=O)[C@H](Cc1c[nH]cn1)NC(=O)[C@H](Cc1ccccc1)NC(=O)OC(C)(C)C` yielded an IC50 (Renin) of 20 nM.
`CC(C)CNC(=O)[C@@](O)(CN)C[C@H](O)[C@H](CC1CCCCC1)NC(=O)[C@H](Cc1cnc[nH]1)NC(=O)[C@H](Cc1ccccc1)NC(=O)OC(C)(C)C` gave an IC50 (Renin) of 35 nM.
With `C=C(C[C@H](O)[C@H](CC1CCCCC1)NC(=O)[C@H](Cc1c[nH]cn1)NC(=O)[C@H](Cc1ccccc1)NC(=O)OC(C)(C)C)C(=O)NCCC(C)C` the IC50 (Renin) was 1.5 nM.
Compound `CC(C)CNC(=O)[C@](O)(CCl)C[C@H](O)[C@H](CC1CCCCC1)NC(=O)[C@H](Cc1cnc[nH]1)NC(=O)[C@H](Cc1ccccc1)NC(=O)OC(C)(C)C` has an IC50 (Renin) of 0.8 nM.
Compound `C=C(C[C@H](O)[C@H](CC1CCCCC1)NC(=O)[C@H](C)NC(=O)[C@H](Cc1ccccc1)NC(=O)OC(C)(C)C)C(=O)NCC(C)(C)CN(C)C` has an IC50 (Renin) of 25 nM.
`C=C(C[C@H](O)[C@H](CC1CCCCC1)NC(=O)[C@H](CC(C)C)NC(=O)[C@H](Cc1ccccc1)NC(=O)OCC)C(=O)NCC(C)C` showed an IC50 (Renin) of 5 nM.
Work on `C=C(C[C@H](O)[C@H](CC1CCCCC1)NC(=O)[C@H](Cc1c[nH]cn1)NC(=O)[C@H](Cc1ccccc1)NC(=O)OC(C)(C)C)C(=O)NCC(C)C` yielded an IC50 (Renin) of 2 nM.
With `CC(C)CCNC(=O)[C@@](C)(O)C[C@H](O)[C@H](CC1CCCCC1)NC(=O)[C@H](Cc1c[nH]cn1)NC(=O)[C@H](Cc1ccccc1)NC(=O)OC(C)(C)C` the IC50 (Renin) was 5.5 nM.
`CC(C)CNC(=O)[C@](O)(CC(C)C)C[C@H](O)[C@H](CC1CCCCC1)NC(=O)[C@H](Cc1c[nH]cn1)NC(=O)[C@H](Cc1ccccc1)NC(=O)OC(C)(C)C` showed an IC50 (Renin) of 30 nM.
Work on `CC(C)CCNC(=O)[C@](C)(O)C[C@H](O)[C@H](CC1CCCCC1)NC(=O)[C@H](Cc1c[nH]cn1)NC(=O)[C@H](Cc1ccccc1)NC(=O)OC(C)(C)C` yielded an IC50 (Renin) of 50 nM.
`C=C(C[C@H](O)[C@H](CC1CCCCC1)NC(=O)[C@H](Cc1c[nH]cn1)NC(=O)[C@H](Cc1ccccc1)NC(C)=O)C(=O)NCCC(C)C` was tested, and the IC50 (Renin) was 4 nM.
`CNC(=O)C1(C[C@H](O)[C@H](CC2CCCCC2)NC(=O)[C@H](C)NC(=O)[C@H](Cc2ccccc2)NC(=O)OC(C)(C)C)CO1` (stereo partly drawn) was tested, and the IC50 (Renin) was 40 nM.
With `C=C(C[C@H](O)[C@H](CC1CCCCC1)NC(=O)[C@H](Cc1c[nH]cn1)NC(=O)[C@H](Cc1ccccc1)NC(=O)OCC)C(=O)NCCC(C)C` the IC50 (Renin) was 3 nM.
In the case of `C=C(C[C@H](O)[C@H](CC1CCCCC1)NC(=O)[C@H](CC(C)C)NC(=O)[C@H](Cc1ccccc1)NC(=O)OC(C)(C)C)C(=O)NCCC(C)C`, the IC50 (Renin) is reported as 4 nM.
`CC(C)CCNC(=O)C1(C[C@H](O)[C@H](CC2CCCCC2)NC(=O)[C@H](C)NC(=O)[C@H](Cc2ccccc2)NC(=O)OC(C)(C)C)CO1` (stereo partly drawn) was tested, and the inhibition (Renin (Homo sapiens) [5]) was 66%, the IC50 (Renin) was 25 nM and the inhibition (Renin (Homo sapiens) [6]) was 61%.
Compound `C=C(C[C@H](O)[C@H](CC1CCCCC1)NC(=O)[C@H](C)NC(=O)[C@H](Cc1ccccc1)NC(=O)OC(C)(C)C)C(=O)NCC(C)C` has an IC50 (Renin) of 10 nM.
For `C=C(C[C@H](O)[C@H](CC1CCCCC1)NC(=O)[C@H](C)NC(=O)[C@H](Cc1ccccc1)NC(=O)OC(C)(C)C)C(=O)NCCC(C)C`, the inhibition (Renin (Homo sapiens) [7]) was 38%, the IC50 (Renin) was 10 nM and the inhibition (Renin (Homo sapiens) [8]) was 31%.
For `C=C(C[C@H](O)[C@H](CC1CCCCC1)NC(=O)[C@H](Cc1ccccc1)NC(=O)[C@H](Cc1ccccc1)NC(=O)OC(C)(C)C)C(=O)NCC(C)(C)CN(C)C`, the IC50 (Renin) was 8.5 nM.
For `C=C(C[C@H](O)[C@H](CC1CCCCC1)NC(=O)[C@H](C)NC(=O)[C@H](Cc1ccccc1)NC(=O)OC(C)(C)C)C(=O)NCCc1ccccc1`, the IC50 (Renin) was 150 nM.
`C=C(C[C@H](O)[C@H](CC1CCCCC1)NC(=O)[C@H](C)NC(=O)[C@H](Cc1ccccc1)NC(=O)OC(C)(C)C)C(=O)NC` gave an inhibition (Renin (Homo sapiens) [9]) of 44%, an inhibition (Renin (Homo sapiens) [10]) of 37% and an IC50 (Renin) of 50 nM.
`C=C(C[C@H](O)[C@H](CC1CCCCC1)NC(=O)[C@H](Cc1c[nH]cn1)NC(=O)[C@H](Cc1ccccc1)NC(=O)CC(C)(C)C)C(=O)NC` gave an IC50 (Renin) of 2 nM.
In the case of `C=C(C[C@H](O)[C@H](CC(C)C)NC(=O)[C@H](C)NC(=O)[C@H](Cc1ccccc1)NC(=O)OC(C)(C)C)C(=O)NCCC(C)C`, the IC50 (Renin) is reported as 200 nM.
`C=C(C[C@H](O)[C@H](CC(C)C)NC(=O)[C@H](C)NC(=O)[C@H](Cc1ccccc1)NC(=O)OC(C)(C)C)C(=O)N[C@H](O)CC(C)C` gave an IC50 (Renin) of 6000 nM.
`C=C(C[C@H](O)[C@H](CC1CCCCC1)NC(=O)C(Cc1c[nH]cn1)NC(=O)C(C)(O)c1ccccc1)C(=O)NCCC(C)C` (stereo partly drawn) was tested, and the IC50 (Renin) was 100 nM.

— ChEMBL document CHEMBL1123892, “Renin inhibitors based on novel dipeptide analogues. Incorporation of the dehydrohydroxyethylene isostere at the scissile bond” (J Med Chem, 1987)
